Kd data for 2 compounds are collected here from article PMC10467613 (RSC Chemical Biology, 2023).

Test [1] concerns the target T1, HsIYD containing 2′-deoxyFMN (Homo sapiens, UniProt Q6PHW0, DEL2-31).
T1 sequence (Q6PHW0 32-289): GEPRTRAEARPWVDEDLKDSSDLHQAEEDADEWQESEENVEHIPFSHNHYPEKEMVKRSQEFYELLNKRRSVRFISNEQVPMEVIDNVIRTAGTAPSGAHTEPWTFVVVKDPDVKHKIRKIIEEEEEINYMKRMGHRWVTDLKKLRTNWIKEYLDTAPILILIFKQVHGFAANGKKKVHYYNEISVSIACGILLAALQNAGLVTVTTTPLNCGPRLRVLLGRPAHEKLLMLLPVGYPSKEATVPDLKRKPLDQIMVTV
In words: flavin fluorescence quenching titration. Format: binding. The method in brief: (§1)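 Enzyme: human IYD lacking residues 2–31 (SUMO fusion, tag removed) or T. neapolitana IYD (C-terminal His6; dithionite wash first). FMN was stripped on a Ni column with up to 1.5 M guanidinium HCl, then reloaded with 200 μM 2′-deoxyFMN for 4 h at 4 °C. Ligand was titrated into 3 μM enzyme in 100 mM potassium phosphate pH 7.4 at 25 °C. Flavin fluorescence (ex 450/em 516 nm) was read 2 min after each addition. Kd was fitted from ΔF/F0 versus total enzyme and total ligand.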

Test [2] addresses T2, TnIYD containing 2′-deoxyFMN (Thermotoga neapolitana, UniProt B9K712).
T2 sequence (B9K712 1-186): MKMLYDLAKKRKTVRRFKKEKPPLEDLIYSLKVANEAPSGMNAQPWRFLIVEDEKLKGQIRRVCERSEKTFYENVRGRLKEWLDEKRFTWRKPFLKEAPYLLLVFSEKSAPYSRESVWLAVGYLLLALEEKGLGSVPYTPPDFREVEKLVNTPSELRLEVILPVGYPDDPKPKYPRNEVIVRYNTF
In words: flavin fluorescence quenching titration. Format: binding. The method in brief: as §1

`N[C@@H](Cc1ccc(O)c(F)c1)C(=O)O` [F-Tyr, 3-Fluoro-L-tyrosine] showed a Kd in test [1] of 1500 ± 70 µM. In turn, `COc1ccc(C[C@H](N)C(=O)O)cc1I` [O-Me I-Tyr] yielded a Kd in test [2] of 6.3 ± 0.7 µM.

A word on the Kd: it is the equilibrium constant for the complex coming apart. Low readings indicate tighter binding, high ones weaker binding.
